The test system of series [1] is Leishmania infantum. Briefly: Leishmanicidal activity against amastigote stage of iRFP expressing Leishmania infantum BCN150 infected in BALB/c mouse splenocytes assessed as decrease in parasite viability after 72 hrs. To be noted: BCN150, 72 h. The class given is functional, organism-based. Put shortly:
(§1)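 Female BALB/c mice infected intravenously with metacyclic L. infantum-iRFP promastigotes. After 5 weeks, spleens collagenase-digested (2 mg/mL, 20 min, 37 °C); splenocytes plated in RPMI with 20% FCS. Compounds added at 10 to 0.07 μM for 72 h. Infrared emission read at 708 nm; IC50 is the 50% reduction versus DMSO control. SI = CC50 in uninfected splenocytes / amastigote IC50.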

The target in another series is T1, DNA topoisomerase 1 (Homo sapiens, UniProt P11387).
T1 sequence (P11387 whole entry): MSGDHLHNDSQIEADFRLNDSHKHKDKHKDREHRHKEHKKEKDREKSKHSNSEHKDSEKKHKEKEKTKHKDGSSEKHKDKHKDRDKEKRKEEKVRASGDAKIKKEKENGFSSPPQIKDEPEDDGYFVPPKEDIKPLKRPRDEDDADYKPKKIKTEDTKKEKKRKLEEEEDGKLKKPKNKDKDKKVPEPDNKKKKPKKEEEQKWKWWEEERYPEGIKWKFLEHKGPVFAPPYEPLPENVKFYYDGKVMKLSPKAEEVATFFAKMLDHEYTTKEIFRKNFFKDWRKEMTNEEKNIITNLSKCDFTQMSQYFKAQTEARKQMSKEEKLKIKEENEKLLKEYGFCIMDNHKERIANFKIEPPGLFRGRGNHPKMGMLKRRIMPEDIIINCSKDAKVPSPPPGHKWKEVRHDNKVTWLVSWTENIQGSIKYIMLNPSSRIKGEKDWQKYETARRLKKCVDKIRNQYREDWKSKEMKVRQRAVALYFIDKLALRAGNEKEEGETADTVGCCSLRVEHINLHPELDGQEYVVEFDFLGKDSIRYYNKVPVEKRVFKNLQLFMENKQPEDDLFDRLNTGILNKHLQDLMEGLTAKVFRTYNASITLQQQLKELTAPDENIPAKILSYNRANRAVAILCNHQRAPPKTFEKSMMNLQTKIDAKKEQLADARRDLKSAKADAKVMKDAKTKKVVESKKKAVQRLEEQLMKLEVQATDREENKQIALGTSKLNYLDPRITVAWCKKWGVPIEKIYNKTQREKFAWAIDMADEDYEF
Kind of series: Inhibition of human Top1B expressed in Top1B deficient Saccharomyces cerevisiae EKY3 assessed as decrease in relaxation of supercoiled pSK DNA preincubated for 15 mins followed by DNA addition and measured after 1 to 16 mins by agarose gel electrophoresis. The method, boiled down:
(§2)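 Recombinant LTopIB or hTopIB from TopIB-deficient yeast EKY3 (galactose-induced), purified on phosphocellulose then phenyl-Sepharose. Enzyme (1 unit) preincubated with compound for 15 min at 37 °C. Then 0.5 μg supercoiled pSK DNA added in 10 mM Tris-HCl pH 7.5, 5 mM MgCl₂, 0.1 mM EDTA, 50 mM KCl, BSA. Incubated at 37 °C, stopped with 1% SDS. Agarose gel; relaxed and supercoiled bands quantified.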

Series [2] can be described thus: Selectivity index, ratio of CC50 for BALB/c mouse splenocytes to IC50 for amastigote stage of iRFP expressing Leishmania infantum BCN150 infected in BALB/c mouse splenocytes. The class given is toxicity, cell-based. As to conditions: read-out: Ratio CC50/IC50. Put shortly: as §1
Series [3] is described as follows: Cytotoxicity against BALB/c mouse splenocytes assessed as decrease in […] viability after 72 hrs by Alamar blue assay. The class given is cell-based, Splenocyte. The method, boiled down: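 Uninfected BALB/c mouse splenocytes, obtained and cultured as for the explants (RPMI, 20% FCS), exposed to compounds at 100 to 0.8 μM for 72 h at 37 °C. Viability read by Alamar Blue. CC50 taken from dose-response curves. Mean ± sd of at least three experiments in triplicate.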

The nature of series [4]: Inhibition of Leishmania donovani Top1B expressed in Top1B deficient Saccharomyces cerevisiae EKY3 assessed as decrease in relaxation of supercoiled pSK DNA preincubated for 15 mins followed by DNA addition and measured after 1 to 16 mins by agarose gel electrophoresis. Put shortly: as §2
For series [5], the system named is Leishmania infantum. Kind of series: Leishmanicidal activity against promastigote stage of iRFP expressing Leishmania infantum BCN150 assessed as decrease in parasite viability. The class given is functional, organism-based. The method, boiled down:
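Promastigotes grown in M199 with 10% heat-inactivated FCS, seeded at 10^6 cells/mL. Compounds given as three-fold DMSO stock dilutions, final DMSO ≤0.1%. Viability read as infrared fluorescence (ex 684, em 708 nm). IC50 is the 50% emission reduction versus DMSO control, from nonlinear fits. Triplicate wells.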

The test system of a further series is Leishmania donovani. Kind of series: Inhibition of Leishmania donovani Top1B expressed in Top1B deficient Saccharomyces cerevisiae EKY3 assessed as decrease in relaxation of supercoiled pSK DNA at 100 uM at 37 degC preincubated for 15 mins followed by DNA addition and measured after 1 to 16 mins by agarose gel electrophoresis. Put shortly: as §2

Activity calls are given as the source filed them. The calls are words filed in the database; no cut-off is given here.

Regarding `FC(F)(F)c1ccc(-c2cc(-c3ccsc3)c3ncccc3n2)cc1`, the IC50 is 3.67 µM with Leishmania infantum [1], 82.1 µM on DNA topoisomerase 1 (read-out: IC50), 62.8 µM in series [4] (read-out: IC50) and above 100 µM in the series on Leishmania infantum [5]. Besides, in series [2], the selectivity ratio stood at 49.4. In addition, the CC50 at 72 h in series [3] was determined as 181 µM.

For `O=[N+]([O-])c1cccc(-c2cc(-c3ccc(-c4ccccc4)cc3)c3ncccc3n2)c1`, the half-inhibitory concentration (IC50) with Leishmania infantum [1] was 0.29 µM; at DNA topoisomerase 1 (read-out: IC50), 67.5 µM; in series [4] (read-out: IC50), 78.7 µM; in the series with Leishmania infantum [5], 15.1 µM. Also, the selectivity ratio in series [2] was found to be 104. Moreover, in series [3], the CC50 at 72 h was determined as 30.1 µM.

`COc1ccc(-c2cc(-c3ccc(F)cc3)nc3cccnc23)cc1`: the IC50 in the series with Leishmania infantum [1] is 0.76 µM; on DNA topoisomerase 1, “Not Active”; in series [4], “Not Active”; with Leishmania infantum [5], 97.2 µM. Moreover, in series [2], the selectivity ratio is 31.8. Moreover, the 50% cytotoxic concentration (CC50) at 72 h in series [3] stood at 24.2 µM.

Take `Fc1ccc(-c2cc(-c3ccsc3)c3ncccc3n2)cc1`: the 50% inhibitory concentration (IC50) with Leishmania infantum [1] is 7.93 µM; on DNA topoisomerase 1 (read-out: IC50), 43.8 µM; in series [4] (read-out: IC50), 49.3 µM; in the series on Leishmania infantum [5], 67 µM. Also, the selectivity ratio in series [2] turned out to be 4.1. For the same compound, the half-maximal cytotoxic concentration (CC50) at 72 h in series [3] was determined as 32.5 µM.

`COc1ccc(-c2cc(-c3ccc([N+](=O)[O-])cc3)nc3cccnc23)cc1`: the concentration for half-maximal inhibition (IC50) in the series on Leishmania infantum [1] is 0.58 µM; on DNA topoisomerase 1, “Not Active”; in series [4], “Not Active”; in the series on Leishmania infantum [5], 20.7 µM. Besides, in series [2], the selectivity ratio stood at 187. Besides, the CC50 at 72 h in series [3] worked out at 109 µM.

As to `Fc1ccc(-c2cc(-c3ccc(-c4ccccc4)cc3)c3ncccc3n2)cc1`, the half-maximal inhibitory concentration (IC50) with Leishmania infantum [1] is 5.04 µM; on DNA topoisomerase 1 (read-out: IC50), 83.3 µM; in series [4] (read-out: IC50), 58.1 µM; in the series on Leishmania infantum [5], 45.2 µM. The selectivity ratio in series [2] amounted to 30.2. The half-maximal cytotoxic concentration (CC50) at 72 h in series [3] was determined as 153 µM.

In the case of `COc1ccc(-c2cc(-c3cccc([N+](=O)[O-])c3)nc3cccnc23)cc1`, the IC50 in the series on Leishmania infantum [1] is 3.79 µM; on DNA topoisomerase 1 it was “Not Active”; in series [4], “Not Active”; in the series with Leishmania infantum [5], 45.2 µM. Further, in series [2], the selectivity ratio amounted to 35.1. Further, in series [3], the CC50 at 72 h was 133 µM.

On to `FC(F)(F)c1ccc(-c2cc(-c3ccc(C(F)(F)F)cc3)c3ncccc3n2)cc1`, for which the values for the IC50 in the series with Leishmania infantum [1], on DNA topoisomerase 1 (read-out: IC50) and in the series on Leishmania infantum [5] were 9.47 µM, 50.9 µM and above 100 µM, respectively. In addition, the selectivity ratio in series [2] stood at 18.8. The CC50 at 72 h in series [3] is 178 µM.

With `FC(F)(F)c1ccc(-c2cc(-c3ccccc3)c3ncccc3n2)cc1`, the IC50 in the series with Leishmania infantum [1] is 0.47 µM; at DNA topoisomerase 1 (read-out: IC50), 72.7 µM; in series [4] (read-out: IC50), 69.5 µM; in the series on Leishmania infantum [5], 37.3 µM. In addition, the selectivity ratio in series [2] is 140. The CC50 at 72 h in series [3] came to 65.7 µM.

Take `CC[C@@]1(O)C(=O)OCc2c1cc1n(c2=O)Cc2cc3ccccc3nc2-1` [CAMPTOTHECIN]: the concentration for half-maximal inhibition (IC50) in series [4] (read-out: IC50) is 75.7 µM.

For the compound `C[C@@H]1[C@H](O)[C@@H](C)/C=C/C=C/C=C/C=C/C=C/C=C/C=C/[C@H](O[C@@H]2O[C@H](C)[C@@H](O)[C@H](N)[C@@H]2O)C[C@@H]2O[C@](O)(C[C@@H](O)C[C@@H](O)[C@H](O)CC[C@@H](O)C[C@@H](O)CC(=O)O[C@H]1C)C[C@H](O)[C@H]2C(=O)O` [AMPHOTERICIN B], in series [2], the selectivity ratio is above 62.5. In addition, in series [3], the CC50 at 72 h was above 20 µM.

Regarding `Fc1ccc(-c2cc(-c3ccccc3)c3ncccc3n2)cc1`, the 50% inhibitory concentration (IC50) with Leishmania infantum [1] is 7.41 µM; on DNA topoisomerase 1 (read-out: IC50), 72.8 µM; in series [4] (read-out: IC50), 81.9 µM; in the series on Leishmania infantum [5] it was above 100 µM. In addition, the selectivity ratio in series [2] amounted to 16.7. Also, in series [3], the 50% cytotoxic concentration (CC50) at 72 h stood at 124 µM.

In the case of `COc1cccc(-c2cc(-c3ccccc3)c3ncccc3n2)c1`, the values for the half-maximal inhibitory concentration (IC50) in the series on Leishmania infantum [1], on DNA topoisomerase 1 (read-out: IC50) and in the series on Leishmania infantum [5] were 0.58 µM, 82 µM and above 100 µM, respectively. Besides, the selectivity ratio in series [2] was found to be 272. Besides, the cytotoxic concentration (CC50) at 72 h in series [3] amounted to 157 µM.

In the case of `O=[N+]([O-])c1cccc(-c2cc(-c3ccccc3)c3ncccc3n2)c1`, the half-inhibitory concentration (IC50) is 1.02 µM with Leishmania infantum [1], “Not Active” at DNA topoisomerase 1 and 79.2 µM with Leishmania infantum [5]. Moreover, in series [2], the selectivity ratio was 143. In series [3], the CC50 at 72 h is 146 µM.

Take `Fc1ccc(-c2cc(-c3ccccc3)c3ncccc3n2)cc1F`: the IC50 in the series on Leishmania infantum [1] is 2.82 µM; on DNA topoisomerase 1 (read-out: IC50) it was 73.1 µM; in series [4] (read-out: IC50), 76.6 µM; in the series on Leishmania infantum [5], above 100 µM. The selectivity ratio in series [2] amounted to 7.7. The 50% cytotoxic concentration (CC50) at 72 h in series [3] was determined as 21.7 µM.

With `c1ccc(-c2cc(-c3ccccc3)c3ncccc3n2)cc1`, the IC50 in the series on Leishmania infantum [1] was found to be 8.42 µM; on DNA topoisomerase 1 (read-out: IC50), 11.2 µM; in the series with Leishmania infantum [5] it was 27.2 µM. The selectivity ratio in series [2] amounted to 6.5. Also, the inhibition entry in the series on Leishmania donovani is “Active”. Moreover, the CC50 at 72 h in series [3] came to 54.8 µM.

Turning to `Cc1c(-c2ccc(C(F)(F)F)cc2)nc2cccnc2c1-c1ccccc1`, the concentration for half-maximal inhibition (IC50) with Leishmania infantum [1] was 2.37 µM; at DNA topoisomerase 1 (read-out: IC50), 70.6 µM; in series [4] (read-out: IC50) it was 75.7 µM; in the series with Leishmania infantum [5] it was above 100 µM. The selectivity ratio in series [2] is 53.2. Besides, in series [3], the cytotoxic concentration (CC50) at 72 h is 126 µM.

With `COc1ccc(-c2cc(-c3ccc(C(F)(F)F)cc3)nc3cccnc23)cc1`, the half-inhibitory concentration (IC50) in the series with Leishmania infantum [1] was 2.26 µM; on DNA topoisomerase 1 it was “Not Active”; in the series with Leishmania infantum [5], above 100 µM. The selectivity ratio in series [2] came to 67.1. For the same compound, in series [3], the CC50 at 72 h turned out to be 152 µM.

For the origin of these results see ChEMBL document CHEMBL4152236, “Substituted 1,5-naphthyridine derivatives as novel antileishmanial agents. Synthesis and biological evaluation” (Eur J Med Chem, 2018).
